Test results as given in ChEMBL document CHEMBL3352738, “A new phenylpropanoid and an alkylglycoside from Piper retrofractum leaves with their antioxidant and α-glucosidase inhibitory activity” (Bioorg Med Chem Lett, 2014).

What was measured:
[1] = Antioxidant activity assessed as […] reduction power at 10 uM after 1 hr by cupric ion reducing antioxidant capacity assay; format: physicochemical
[2] = Inhibition of alpha-glucosidase (unknown origin) using 3 mM p-NPG solution at 50 uM relative to control; conditions: Rattus norvegicus
[3] = Metal chelating activity of the compound assessed as Cu2+ chelating activity at 10 uM by fluorescence assay relative to control; format: physicochemical
[4] = Antioxidant activity assessed as trolox equivalent of AAPH radical scavenging activity at 1 uM after 2 mins by ORAC-RCoo assay; format: physicochemical
Method in brief: (§1)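 Peroxyl radical scavenging was measured by the oxygen radical absorbance capacity (ORAC) assay, with Trolox as the positive control. Values are reported as Trolox equivalents (TE).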

[5] = Antioxidant activity assessed as trolox equivalent of AAPH radical scavenging activity at 10 uM after 2 mins by ORAC-RCoo assay; format: physicochemical; method in brief: as §1
[6] = Antioxidant activity assessed as […] reduction power at 1 uM after 1 hr by cupric ion reducing antioxidant capacity assay; format: physicochemical

Structure (SMILES)	Activity [1]	inhibition [2]	Activity [3]	Activity [4]	Activity [5]	Activity [6]
CCCCC[C@H](C)O[C@@H]1O[C@H](CO[C@@H]2OC[C@@H](O)[C@H](O)[C@H]2O)[C@@H](O)[C@H](O)[C@H]1O	0.59 µM	8.54%	20.58%	0.48 µM	2.26 µM	0.17 µM
CCCCC[C@H](C)O[C@@H]1O[C@H](CO[C@@H]2OC[C@](O)(CO)[C@H]2O)[C@@H](O)[C@H](O)[C@H]1O	1.13 µM	8.62%	19.63%	1.04 µM	3.07 µM	0.34 µM
CC1=CC(=O)CC(C)(C)[C@@]1(O)CC[C@@H](C)O[C@@H]1O[C@H](CO)[C@@H](O)[C@H](O)[C@H]1O	0.34 µM	6.9%	20.5%	0.12 µM	0.92 µM	0.21 µM
COc1cc(C[C@@H](O)CO)ccc1O[C@@H]1O[C@H](CO)[C@@H](O)[C@H](O)[C@H]1O	0.96 µM	11.7%	24.21%	0.55 µM	2.88 µM	0.29 µM
CCCCO[C@@H]1O[C@H](CO)[C@@H](O)[C@H](O)[C@H]1O	1.68 µM		18.04%	0.62 µM	3.64 µM	0.18 µM
C=CCc1ccc(O)c(O)c1 [HYDROXYCHAVICOL]	22.77 µM	9.08%	20.48%	2.55 µM	16.26 µM	1.55 µM
C=CCc1ccc(O[C@@H]2O[C@H](CO)[C@@H](O)[C@H](O)[C@H]2O)c(O[C@@H]2O[C@H](CO)[C@@H](O)[C@H](O)[C@H]2O)c1	0.65 µM	7.02%	21.8%	0.17 µM	1.71 µM	0.32 µM
OC[C@H]1O[C@@H](OCc2ccccc2)[C@H](O)[C@@H](O)[C@@H]1O	0.69 µM	12%	22.39%	0.18 µM	1.83 µM	0.41 µM
COc1cc(O[C@@H]2O[C@H](CO)[C@@H](O)[C@H](O)[C@H]2O)ccc1O [TACHIOSIDE]	0.63 µM	4.6%	21.42%	0.21 µM	1.65 µM	0.21 µM
CC(C)O[C@@H]1O[C@H](CO)[C@@H](O)[C@H](O)[C@H]1O	0.54 µM	7.31%	20.97%	0.22 µM	1.79 µM	0.29 µM
COc1cc(C[C@@H](O)CO)ccc1O	43.82 µM		25%	3.59 µM	28.2 µM	9.01 µM
OC[C@@]1(O)CO[C@@H](OC[C@H]2O[C@@H](OCc3ccccc3)[C@H](O)[C@@H](O)[C@@H]2O)[C@@H]1O	0.84 µM	7.93%	19.3%	0.15 µM	1.61 µM	0.46 µM
CC(C)O[C@@H]1O[C@H](CO[C@@H]2OC[C@@H](O)[C@H](O)[C@H]2O)[C@@H](O)[C@H](O)[C@H]1O	0.63 µM	7.49%	21.67%	0.31 µM	2.13 µM	0.27 µM
